Here are results for five molecules from PMC6214802 (Molecular microbiology, 2018).

pKd: −log10 of the molar value. Where two headings read alike, the source gives them in different places.

Test [1] concerns the target V. cholerae Aer2 PAS1 [1–164] peptide (V. cholerae O1 JBK 70). Briefly: SEC.
Test [2] has as its target V. cholerae Aer2 PAS2 [165–282] peptide (V. cholerae O1 JBK 70). Briefly: SEC.
The target is the same in test [3]. The test can be described thus: SEC. This is another data set of the same source.
Test [4] deals with V. cholerae Aer2 PAS1 [38–157] peptide (V. cholerae O1 JBK 70). Briefly: SEC.
The target is the same in test [5]. Briefly: SEC. This is another data set of the same source.
The target of the next test is VcAer2 [165–678]. The test can be described thus: O2 and CO titrations of purified VcAer2 [165–678]. In kind it is binding, Vibrio cholerae. Particulars: read-out: Kd(CO). The essentials:
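Truncated receptor was expressed in E. coli BT3388 in LB Lennox with 0.5 µg ml−1 thiamine and 25 µg ml−1 ALA, induced with 600 µM IPTG, then Ni-NTA purified. Heme content was assessed on 5 µM purified protein. Kd(O2) and Kd(CO) came from linear interpolation between unliganded Fe2+ and liganded (Fe2+-O2, Fe2+-CO) absorption spectra. Averaged over 2–8 experiments and rounded to whole numbers.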

The test system of test [6] is PAS2 [165–282] W276 mutant peptides. Briefly: Gas binding to purified PAS2 [165–282] W276 mutant peptides. Set-up: species or system Vibrio cholerae. The conditions noted are these: PAS2 peptides containing W276C, L and V.
A further test addresses VcAer2 PAS2 [165–282]. Briefly: O2 and CO titrations of purified PAS2 peptide. In kind it is binding, Vibrio cholerae. Particulars: read-out: Kd(CO); PAS2 [165–282] peptide. Put shortly:
(§1)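 PAS1 [38–157] or PAS2 [165–282] peptides came from E. coli BT3388 grown in LB Lennox with 0.5 µg ml−1 thiamine and 25 µg ml−1 ALA, induced with 600 µM IPTG and Ni-NTA purified. Heme-bound protein was quantified by pyridine hemochrome assay to standardize PAS-heme concentration. Kd(O2) and Kd(CO) were estimated by linear interpolation between unliganded Fe2+ and Fe2+-O2 or Fe2+-CO spectra. Averaged over 2–8 experiments, rounded to whole numbers.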

A further test addresses VcAer2 PAS1 [38–157]. Briefly: O2 and CO titrations of purified PAS1 peptide. The conditions noted are these: read-out: Kd(CO); PAS1 [38–157] peptide. In kind it is binding, Vibrio cholerae. Put shortly:
as §1

Test [7] relates to PAS1 [38–157] mutant peptides. The test can be described thus: Gas binding to purified PAS1 [38–157] mutant peptides. More on the design: species or system Vibrio cholerae.
For test [8], the target named is PaPAS (Pseudomonas aeruginosa Aer2 PAS domain). The conditions noted are these: read-out: Kd(CO), ref Garcia et al., 2017; cited from earlier work.
The test system of another test is VcAer2/BT3388 cells. Briefly: Behavioral assay. Type of test: cell-based, E. coli. The conditions noted are these: full-length VcAer2; 200 µM or 1 mM IPTG; with or without 25 µg ml^−1 ALA. Put shortly: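 Full-length receptor expressed in chemoreceptorless E. coli BT3388 grown at 30 °C in tryptone broth with 0.5 µg ml−1 thiamine (± 25 µg ml−1 ALA). Induced at OD600 0.2–0.25 for 2 h with 200 µM or 1 mM IPTG. Gas perfusion chamber toggled between air (20.9% O2) and N2. For CO, 30 s N2 then 10 s CO (>99%). Percent tumbling scored for all motile cells per field at 800×. Repeated ≥2 times on ≥2 occasions.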

In the next test the test system is PaAer2/BT3388 cells. The conditions noted are these: PaAer2 in E. coli; ref Watts et al., 2011; cited from earlier work.
Test [9] has as its target V. cholerae Aer2 PAS 1–2 [1–282] peptide (V. cholerae O1 JBK 70). Briefly: SEC.

For “V. cholerae Aer2 PAS1 [1–164] peptide (domain or fragment)”, the stoichiometry N in test [1] was 2.

Consider “V. cholerae Aer2 PAS2 [165–282] peptide (domain or fragment)”, for which the stoichiometry N in test [2] and in test [3] was 2 in each case.

As to “V. cholerae Aer2 PAS1 [38–157] peptide (domain or fragment)”, the stoichiometry N in [4] and in [5] was 2 throughout.

`[C-]#[O+]` [CO, carbon monoxide]: the pKd at VcAer2 [165–678] is 5.70; at VcAer2 PAS2 [165–282], 5.30; at VcAer2 PAS1 [38–157], 5.15; in [8], 5.70. In addition, the CO binding result in [6] is “bound CO”; in test [7] (PAS1-Y119L/W151L), “bound heme and CO”. The “CO binding affinity relative to WT” value in [7] (PAS1-W151C, F, G, P, S, T and V) was “WT affinities”; in test [7] (PAS1-W151L), “WT affinities”; in test [7] (PAS1-Y119L), “WT O2 and CO affinities”. The “behavioral response to gas” value in the test on VcAer2/BT3388 cells is reported as “did not respond”. The “cells tumbling in the presence of gas” value in the test with PaAer2/BT3388 cells is listed as ~ 98%.

Molecule “V. cholerae Aer2 PAS 1–2 [1–282] peptide (domain or fragment)” returned a stoichiometry N in test [9] of 2.
